SMILES strings stand for the structures. Calls of active or inactive are those of the source. No cut-off for these calls is given here.

Consider two compounds from ChEMBL document CHEMBL5678817, “FTBMT, a Novel and Selective GPR52 Agonist, Demonstrates Antipsychotic-Like and Procognitive Effects in Rodents, Revealing a Potential Therapeutic Agent for Schizophrenia” (J Pharmacol Exp Ther, 2017).

Assay [1] has as its system Mus musculus. As to the kind of experiment: Antipsychotic activity in methamphetamine-induced hyperactivity in ICR mouse assessed as minimum effective dose administered orally. It counts as functional. The following applies: route po, read-out: MED.
Assay [2] has as its system Rattus norvegicus. Kind of assay: Effect on prolactin level in Wistar rat at 1 mg/kg, po […] by immunoassay. It counts as functional, organism-based. The method, boiled down: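 Male Wistar rats (7 weeks) dosed orally (haloperidol 1 mg/kg among arms) or vehicle. Trunk blood taken into EDTA 1 h later and centrifuged 1600 g, 20 min, 4 °C. Plasma prolactin measured by rat prolactin enzyme immunoassay; n = 4.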

For the compound `Cc1cc2c(s1)Nc1ccccc1N=C2N1CCN(C)CC1` [OLANZAPINE], the minimal effective dose in assay [1] stood at 1 mg/kg. `O=C(CCCN1CCC(O)(c2ccc(Cl)cc2)CC1)c1ccc(F)cc1`: the result in assay [2] was Active.
